These results are taken from ChEMBL document CHEMBL1154900, “Modified phenazines from an Indonesian Streptomyces sp” (2010).

Test [1] has as its system Rhizomucor miehei. Briefly: Antifungal activity against Mucor miehei at 56 ug/disk by agar diffusion method. The class given is functional, organism-based. The method in brief: (§1)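 Disk agar diffusion screen. Each sample was loaded per disk at the stated amount, either 14 µg/disk or 24 and 56 µg/disk. All six organisms were tested in one panel: S. aureus, B. subtilis, E. coli, P. aeruginosa, the fungus M. miehei and the yeast C. albicans.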
(A growth-free zone around the sample is the usual read-out of agar diffusion tests.)

In test [2] the test system is Escherichia coli. In words: Antibacterial activity against Escherichia coli at 24 ug/disk by agar diffusion method. The class given is functional, organism-based. The method in brief:
as §1

Test [3] concerns Rhizomucor miehei. In words: Antifungal activity against Mucor miehei at 24 ug/disk by agar diffusion method. The class given is functional, organism-based. The method in brief:
as §1

For test [4], the system named is Bacillus subtilis. In words: Antibacterial activity against Bacillus subtilis at 56 ug/disk by agar diffusion method. The class given is functional, organism-based. The method in brief:
as §1

In test [5] the test system is Staphylococcus aureus. Briefly: Antibacterial activity against Staphylococcus aureus at 56 ug/disk by agar diffusion method. The test is classed as functional, organism-based. The procedure, abridged:
as §1

Test [6] deals with Candida albicans. In words: Antifungal activity against Candida albicans at 24 ug/disk by agar diffusion method. The class given is functional, organism-based. The method in brief:
as §1

Test [7] relates to Bacillus subtilis. Briefly: Antibacterial activity against Bacillus subtilis at 24 ug/disk by agar diffusion method. The class given is functional, organism-based. The procedure, abridged:
as §1

Test [8] concerns Escherichia coli. Briefly: Antibacterial activity against Escherichia coli at 56 ug/disk by agar diffusion method. The test is classed as functional, organism-based. The method in brief:
as §1

For test [9], the system named is Pseudomonas aeruginosa. Briefly: Antibacterial activity against Pseudomonas aeruginosa at 24 ug/disk by agar diffusion method. The test is classed as functional, organism-based. The method in brief: as §1
The test system of test [10] is Candida albicans. Briefly: Antifungal activity against Candida albicans at 56 ug/disk by agar diffusion method. The test is classed as functional, organism-based. The method in brief: as §1
In test [11] the test system is Pseudomonas aeruginosa. In words: Antibacterial activity against Pseudomonas aeruginosa at 56 ug/disk by agar diffusion method. The test is classed as functional, organism-based. The procedure, abridged: as §1
Test [12] deals with Staphylococcus aureus. In words: Antibacterial activity against Staphylococcus aureus at 24 ug/disk by agar diffusion method. The test is classed as functional. The method in brief:
as §1

Structures are written as SMILES. The source made the active and inactive calls. The calls are words filed in the database; no cut-off is given here.

Turning to `CCC(=O)C(C)C(=O)C1(C)Cc2ccc(OC)c3c2N(C1=O)c1cccc(C(=O)O)c1N3` (centres undefined), the outcome in [1], in test [2], in [3], in test [4], in [5] and in test [6] was inactive. Moreover, the outcome in test [7], in test [8], in [9], in [10], in test [11] and in [12] was inactive.

Turning to `CCC(=O)C(C)C(=O)C(C)(Cc1ccc(OC)c2nc3c(C(=O)O)cccc3nc12)C(=O)OC` (centres undefined), the result in test [1], in test [3], in test [4], in [5], in test [6] and in test [7] was inactive. The outcome in test [8], in test [9], in [10] and in test [11] was inactive. Moreover, the “inhibition zone (IZ)” value in test [2] was “inactive”. Also, the zone of inhibition at 24 µg/disc in [12] (read-out: IZ) turned out to be 14 mm.
